Source: PubChem
HSV augment: enhancers of HSV replication in host cells, fold increase, host cell viability; AID 1956, 2009; HSV replication augmentation in cells; actives 0.005% (n = 220,000); maximum fold increase; in the data active = maximum fold increase above about 1.5; tested in PC3 cells
STAT1 blocker: STAT1 signaling inhibitors, primary screen, cell-based, HTS, luciferase reporter | actives 0.35% (n = 200,000) | inhibition, % at 5.5 µM | NIH 3T3 STAT1-luciferase reporter, IFN-gamma, luminescence | AID 920, 2007;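 active = inhibition above a set limit, the mean inhibition across all tested compounds plus 3 SD, cut at about 34% in these data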;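 note: 0% = IFN-gamma with DMSO and 100% = IFN-gamma with 300 µM nifuroxazide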
STAT3 activator: IL-6 driven STAT3 reporter potentiators, primary screen, U3A cells, luciferase, luminescence, MLSCN library; activation (% of control), % at 5.6 µM; actives 0.91% (n = 190,000); AID 871, 2007; IL-6 STAT3-luciferase reporter; 100% = signal with IL-6 EC80 alone;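 active = activation above the screen-wide mean of compound activation plus 3 SD, cut at about 130% in these data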;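 note: 0% = background luminescence of wells with medium and substrate only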
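Material: human U3A cells carrying STAT3-luciferase construct. Measured by: reporter luminescence signal. Timing: compound 1 h, then IL-6 6 h at 37 °C.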
STAT3 blocker: IL-6 driven STAT3 reporter inhibitors, primary screen, U3A cells, luciferase, luminescence, MLSCN library; IL-6 STAT3-luciferase reporter; host cell line lacks STAT1; inhibition, % at 5.5 µM; actives 0.89% (n = 190,000); AID 862, 2007;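 active = inhibition above the mean inhibition across all screened compounds plus 3 SD, cut at about 44% in these data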;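 note: 0% = DMSO only wells and 100% = 100 µM nifuroxazide control wells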
STAT1 activator: STAT1 signaling activators, primary screen, cell-based, HTS, luciferase reporter | activation (% of control), % at 5.5 µM | AID 932, 2007 | NIH 3T3 STAT1-luciferase reporter, IFN-gamma, luminescence; 100% = IFN-gamma alone, no compound | actives 2.6% (n = 200,000);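 active = activation above the screen-wide mean activation plus 3 SD, cut at about 130% in these data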;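 note: raw ratio to IFN-gamma control signal so 100% means no change and 0% no light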
KCC2 mod: KCC2 cotransporter modulators, thallium flux, primary screen, cell-based, HEK293 KCC2, FluoZin-2 fluorescence, MLSMR | Solute carrier family 12 member 5 (Homo sapiens), Q9H2X9 | KCC2 cells, thallium flux FluoZin-2 fluorescence | B-score of Tl+ flux slope (higher = more flux/activation; lower = inhibition) at 10 µM | actives 2.2% (n = 190,000) | AID 1456, 2008;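 active = thallium flux slope and its plate-corrected score both differing from the plate sample mean at a set confidence after two filtering rounds, in either direction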;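 note: slope of fluorescence scaled to starting intensity during 10 to 20 s after thallium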
Starred values were filed as active, the others as inactive; i = inactive; . = no result given. Compounds with a hit are over-represented: about 5.5% of the library has one in this group of screens.

SMILES | HSV augment | STAT1 blocker | STAT3 activator | STAT3 blocker | STAT1 activator | KCC2 mod
Cc1cc(OCC(=O)O)c2c3c(c(=O)oc2c1)CCCC3 | i | 0 | 95 | 9 | 97 | 0.12
CC(=NCCCn1ccnc1)c1c(O)n(Cc2ccccc2)c(=O)[nH]c1=O | i | -4 | 107 | -5 | 104 | -1.8
O=c1[nH]c(=O)n(CCc2ccccc2)c(O)c1C=NCc1ccc2c(c1)OCO2 | i | -8 | 98 | 7 | 107 | 0.74
O=C(c1cc2ccccn2n1)N1CCC2(CC1)OCCO2 | i | 7 | 99 | 5 | 94 | .
CN1/C(=C\C=C\C2=[N+](C)c3ccc4ccccc4c3C2(C)C)C(C)(C)c2ccccc21 | i | 72* | 20 | 103* | 36 | -6*
Clc1ccccc1Nc1ncnc(-n2cccc2)n1 | i | -39 | 119 | -17 | 136* | -3.8
Cc1ccc2nc(N3CCN(C)CC3)[nH]c2c1 | i | -36 | 117 | -15 | 133* | 0.56
O=C(COc1ccc(Br)cc1)N1CCN(Cc2c[nH]c3ccccc23)CC1 | . | 7 | 135* | -31 | 94 | 0.017
C[C@H]1CCC/C=C/C2C[C@H](O)CC2[C@H](O)/C=C/C(=O)O1 (stereo partly specified) | i | 46* | 20 | 93* | 58 | -0.75
CN(C)c1ccc(C(=O)c2ccc(N(C)C)cc2)cc1 | i | -36 | 114 | -17 | 134* | 0.014
CN1CCN(c2ccc(N)cc2Cl)CC1 | . | 13 | 93 | 16 | 88 | 0.58
O=C(Nc1c(F)cc(F)cc1F)c1cccn(Cc2ccccc2)c1=O | i | -7 | 105 | -4 | 104 | -0.89
Cc1nc2c(=O)n(C)c(=O)nc-2n(C)n1 | . | 92* | 14 | 107* | 15 | -0.067
CC(=NCC1CCCO1)c1c(O)n(-c2ccccc2C)c(=O)[nH]c1=O (stereo unspecified) | i | . | . | . | . | 1
Cc1ccc(C2N(c3cc(C)on3)C(=O)C3CCCN32)cc1 (stereo unspecified) | i | -4 | 95 | 13 | 104 | .
O=C(c1cc(-c2ccccc2)on1)N1CCC2(CC1)OCCO2 | i | -40 | 107 | 1 | 137* | -1
O=C(Nc1ccccc1)c1cccn(Cc2ccccc2)c1=O | i | -34 | 77 | 29 | 132* | -1.4
O=C(NC12CC3CC(CC(C3)C1)C2)OC1CN2CCC1CC2 (stereo unspecified) | i | . | . | . | . | -0.24
CNC(=O)Oc1ccc(-c2cn3cc(C)ccc3n2)cc1 | i | 82* | 12 | 106* | 28 | -2.3
CCCCn1c(O)c(C(C)=NC(Cc2c[nH]c3ccccc23)C(=O)OC)c(=O)[nH]c1=O (stereo unspecified) | i | -1 | 104 | 0 | 101 | -0.21
CN1CC2([N+](=O)[O-])CC=C(Cl)C([N+](=O)[O-])(C1)C2 (stereo unspecified) | i | -1 | 102 | 8 | 101 | 0.81
Cc1ccccc1C1=NCC(=S)Nc2ccc(Cl)cc21 | i | 3 | 98 | 6 | 97 | 5.7*
CCC1(C(=O)c2ccc(C)cc2)C2c3ccccc3OC(=O)C21C(=O)O (stereo unspecified) | i | . | . | . | . | -1
Cc1cccc(N2C(=O)NC(=O)/C(=C\c3cccn3-c3ccc(Cl)cc3)C2=O)c1 | i | 34* | 111 | -13 | 69 | 1.2
CC1CCC/C=C/C2CC(O)CC2C(O)/C=C/C(=O)O1 (stereo unspecified) | . | 53* | 26 | 89* | 52 | .
COCCCn1c(-c2ccc(OC)cc2)cc(C(=O)NC2CCCCCCC2)c1C | i | 5 | 101 | -1 | 96 | 0.0021
O=C1/C(=C\c2ccccc2)C2OCC=C3CN4CCC56c7ccccc7N1C5C2C3CC46 (stereo unspecified) | i | . | . | . | . | -0.59
